{"source": "paper PMC8349901", "about": "(Journal of Peptide Science, 2021)", "key": {"[1]": {"assay": "Negative-stain TEM of self-assembled nanoribbon morphology", "assay_type": "physicochemical", "conditions": "0.2 mM peptide, 5% HFIP/water, average of at least 100 measurements; for Nanoribbon width: pH 3–4, room temperature", "how_it_was_run": "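Peptide, quantified by HPLC peak area against amino-acid-analysis-calibrated curves, dissolved in HFIP and diluted with water to 0.2 mM (5% HFIP, pH 3–4 from residual TFA). Vortexed 1 min, sonicated 5 min. Assembled sample applied to carbon-coated copper grids for 30 s, blotted, stained 2 min with 5% uranyl acetate, and water-washed. Imaged at 80 kV. Dimensions averaged over ≥100 distinct fibrils.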"}, "[2]": {"assay": "Self-assembly kinetics by circular dichroism over 24 h", "assay_type": "physicochemical", "conditions": "CD at 0, 1, 2, 4, 12, 24 h; 0.2 mM peptide, 5% HFIP/water, 25°C", "how_it_was_run": "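Lyophilized peptide, quantified by 215-nm HPLC calibration tied to amino acid analysis, was dissolved in HFIP, then water was added (pH 3–4 from residual TFA). Solutions were vortexed for 1 min and sonicated for 5 min. Spectra were scanned from 260 to 190 nm in a 0.1-mm quartz cell with 1.0-nm step, 1.0-nm bandwidth and 3 s per step, starting immediately after preparation.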"}, "[3]": {"conditions": "amino acid; glycine defined as 0; higher π = more hydrophobic; cited from earlier work"}}, "note": "Non-standard residues stand in square brackets, D forms with d. Residues, ends and D or L forms follow the SMILES beside them. Bip = N[C@@H](Cc1ccc(-c2ccccc2)cc1)C(=O)O"}
{"molecule": "CC(=O)N[C@@H](Cc1c[nH]c2ccccc12)C(=O)N[C@@H](CCCCN)C(=O)N[C@@H](Cc1c[nH]c2ccccc12)C(=O)N[C@@H](CCC(=O)O)C(=O)N[C@@H](Cc1c[nH]c2ccccc12)C(=O)N[C@@H](CCCCN)C(=O)N[C@@H](Cc1c[nH]c2ccccc12)C(=O)N[C@@H](CCC(=O)O)C(N)=O", "note": "[Peptide 3, Ac‐(WKWE)2‐NH2] (Ac-WKWEWKWE-NH2)", "values": [{"measurement": "Nanoribbon width", "setting": "[1]", "value": "7.3 ± 1.6", "unit": "nm"}, {"measurement": "evolution of CD signal over 24 h (self-assembly kinetics)", "setting": "[2]", "value": "occurring over 24 h"}]}
{"molecule": "N[C@@H](Cc1ccccc1)C(=O)O", "note": "[Phe, phenylalanine]", "values": [{"measurement": "partition coefficient (π) between octanol and water relative to glycine", "setting": "[3]", "value": 1.79}]}
{"molecule": "CC(=O)N[C@@H](Cc1ccc(-c2ccccc2)cc1)C(=O)N[C@@H](CCCCN)C(=O)N[C@@H](Cc1ccc(-c2ccccc2)cc1)C(=O)N[C@@H](CCC(=O)O)C(=O)N[C@@H](Cc1ccc(-c2ccccc2)cc1)C(=O)N[C@@H](CCCCN)C(=O)N[C@@H](Cc1ccc(-c2ccccc2)cc1)C(=O)N[C@@H](CCC(=O)O)C(N)=O", "note": "[Peptide 6, Ac‐(BipKBipE)2‐NH2] (Ac-[Bip]K[Bip]E[Bip]K[Bip]E-NH2)", "values": [{"measurement": "Nanoribbon width", "setting": "[1]", "value": "5.5 ± 0.9", "unit": "nm"}, {"measurement": "evolution of CD signal over 24 h (self-assembly kinetics)", "setting": "[2]", "value": "no effect on evolution of signal intensity over time"}]}
{"molecule": "CC(=O)N[C@@H](Cc1ccccc1)C(=O)N[C@@H](CCCCN)C(=O)N[C@@H](Cc1ccccc1)C(=O)N[C@@H](CCC(=O)O)C(=O)N[C@@H](Cc1ccccc1)C(=O)N[C@@H](CCCCN)C(=O)N[C@@H](Cc1ccccc1)C(=O)N[C@@H](CCC(=O)O)C(N)=O", "note": "[Peptide 1, Ac‐(FKFE)2‐NH2]", "values": [{"measurement": "Nanoribbon width", "setting": "[1]", "value": "8.8 ± 0.8", "unit": "nm"}, {"measurement": "Helical pitch", "setting": "[1]; left-handed helical nanoribbons", "value": "19.1 ± 1.3", "unit": "nm"}]}
{"molecule": "N[C@@H](Cc1c[nH]c2ccccc12)C(=O)O", "note": "[Trp, tryptophan]", "values": [{"measurement": "partition coefficient (π) between octanol and water relative to glycine", "setting": "[3]", "value": 2.25}]}
{"molecule": "N[C@@H](CCc1ccccc1)C(=O)O", "note": "[Hph, homophenylalanine]", "values": [{"measurement": "partition coefficient (π) between octanol and water relative to glycine", "setting": "[3]", "value": 2.10}]}
{"molecule": "CC(=O)N[C@@H](Cc1ccc(-c2ccccc2)cc1)C(=O)N[C@@H](CCCCN)C(=O)N[C@@H](Cc1ccccc1)C(=O)N[C@@H](CCC(=O)O)C(=O)N[C@@H](Cc1ccccc1)C(=O)N[C@@H](CCCCN)C(=O)N[C@@H](Cc1ccccc1)C(=O)N[C@@H](CCC(=O)O)C(N)=O", "note": "[Peptide 9, Ac‐BipKFEFKFE‐NH2] (Ac-[Bip]KFEFKFE-NH2)", "values": [{"measurement": "Nanoribbon width", "setting": "[1]", "value": "2.9 ± 0.5", "unit": "nm"}, {"measurement": "evolution of CD signal over 24 h (self-assembly kinetics)", "setting": "[2]", "value": "intensified dramatically over 24 h"}]}
